Compound activity: PubChem, Sanford-Burnham Center for Chemical Genomics
Shown are actives, neighbours in structure and some others; about 2.4% of the full set was active somewhere.
LMPTP inh = LMPTP phosphatase inhibitors, primary screen, biochemical, fluorescence intensity, uHTS; recombinant LMPTP-A, OMFP fluorogenic substrate; Low molecular weight phosphotyrosine protein phosphatase (Homo sapiens), P24666; 360,000 compounds, 0.22% hits; inhibition, % at 20 µM;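 active = compounds that cut the enzyme signal by at least half of the control window in the single-dose screen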
Target sequence (P24666 whole entry, looked up): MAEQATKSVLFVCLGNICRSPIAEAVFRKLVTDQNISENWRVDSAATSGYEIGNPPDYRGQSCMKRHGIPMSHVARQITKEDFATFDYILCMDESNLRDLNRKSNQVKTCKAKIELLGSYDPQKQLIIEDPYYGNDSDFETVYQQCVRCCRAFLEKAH
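Assay system: LMPTP-A enzyme. Input: 0.625 nM LMPTP-A final. Probe or stimulus: 400 µM OMFP. Compound dosing: single 20 µM dose. Schedule: 50 min dark incubation at room temperature. Detection: fluorescence intensity of OMFP turnover product. Read-out: percent inhibition versus substrate-only and uninhibited controls. Benchmarks: no-enzyme low control, uninhibited high control.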
SUMO1-SIM PPI = modulators of SUMO1 protein-protein interactions, primary screen, biochemical, uHTS | 360,000 compounds, 0.33% hits | Small ubiquitin-related modifier 1 (Homo sapiens), P63165 | AID 602429, 2012 | SUMO1 binding to a labelled peptide, TR-FRET, 1 h | inhibition, % at 20 µM; in the data active = inhibition above about 37%
Target sequence (P63165 whole entry, looked up): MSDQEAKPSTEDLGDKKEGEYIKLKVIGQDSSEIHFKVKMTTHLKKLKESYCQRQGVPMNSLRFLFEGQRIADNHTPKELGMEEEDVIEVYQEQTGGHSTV
DNMT1 block = human DNMT1 methyltransferase inhibitors, primary screen, biochemical, molecular beacon, fluorescence, HinP1I cleavage, uHTS. 360,000 compounds, 0.83% hits. AID 588458, 2011. DNA (cytosine-5)-methyltransferase 1 (Homo sapiens), P26358. inhibition (reported as % activation of signal), % at 10 µM; in the data active = inhibition above about 50%
STEP block = STEP phosphatase inhibitors, primary screen, biochemical, fluorescence intensity, uHTS; inhibition, % at 20 µM; AID 588621, 2011; Tyrosine-protein phosphatase non-receptor type 5 (Homo sapiens), P54829; recombinant STEP, OMFP fluorogenic substrate; 360,000 compounds, 0.25% hits;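 active = inhibition at 20 µM, scaled per plate between control wells, above about 37%, limit read from the data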
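Assay system: isolated STEP enzyme / Timing: 20 min at room temperature, dark / Doses: 20 µM, 1% DMSO / Technique: fluorescence intensity, excitation 480 nm, emission 540 nm / Reagent: fluorogenic phosphatase substrate OMFP at 25 µM final / Measure: percent inhibition scaled to no-enzyme and uninhibited-enzyme controls, plate-pattern corrected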
Scp-1 inhibitor = Scp-1 phosphatase inhibitors, primary screen, biochemical, colorimetric, uHTS; Recombinant Scp1, phosphopeptide, malachite green phosphate absorbance; inhibition, % at 20 µM; 340,000 compounds, 0.88% hits;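 active = inhibition above about 50% at 20 µM, limit read from the data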
Target sequence (Q9GZU7 76-261 limits assumed): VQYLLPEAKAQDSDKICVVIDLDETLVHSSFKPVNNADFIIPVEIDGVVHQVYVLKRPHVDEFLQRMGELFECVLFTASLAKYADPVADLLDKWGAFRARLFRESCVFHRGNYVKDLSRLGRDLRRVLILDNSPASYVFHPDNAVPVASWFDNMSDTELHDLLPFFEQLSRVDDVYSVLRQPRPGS
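Test system: SCP-1 phosphatase catalytic domain, residues 76-261 | Compound dosing: One concentration, 20 µM, with 1.0% DMSO | Schedule: 45 min room-temperature reaction, 5 min colour, 30 min stabiliser | Detection: Absorbance at 630 nm | Read-out basis: % inhibition of SCP-1 phosphate liberation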
NadD inh = inhibitors of S. aureus NadD, primary screen, biochemical, colorimetric, uHTS. Nicotinate-nucleotide adenylyltransferase NadD (Staphylococcus aureus N315). purified NadD enzyme, colorimetric absorbance read-out. inhibition, % at 20 µM. 360,000 compounds, 0.78% hits. AID 602399, 2012; in the data active = inhibition above about 26%
Scp1 confirm = Scp-1 phosphatase inhibitors, retest, confirmation, biochemical, colorimetric, single concentration; recombinant SCP-1 catalytic domain, phosphate release, malachite green absorbance; inhibition, % at 20 µM; 2,500 compounds, 61% hits; shares compounds with Scp-1 inhibitor
MG interference = colorimetric readout interference by compounds, confirmation, artefact control for Scp-1 inhibitor project, biochemical, single concentration; shares compounds with Scp-1 inhibitor; Colorimetric interference counterscreen, malachite green absorbance 630 nm; apparent inhibition (interference), % at 20 µM; 2,500 tested, under 10 active; AID 540313, 2011;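 note: compounds added after enzyme reaction finished so only phosphate colour detection is probed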
Scp1 DSF = Scp-1 binding by thermal shift, confirmation, orthogonal assay for Scp-1 inhibitor project, biophysical, differential scanning fluorimetry | shares compounds with Scp-1 inhibitor | 1,500 compounds, 25% hits | Recombinant SCP1, Sypro Orange thermal shift Tm | thermal shift relative to vanadate control, % at 40 µM;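 active = substances whose mean melting-temperature shift, as a percentage of the reference inhibitor's shift, reaches about 5.3%, limit read from the data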
Large screens that a line does not name were inactive (follow-up assays come after a bar, where shown); ! = not active in a repeat.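 Rule for the calls, unless noted: active = inhibition of at least 30% at 20 µM; inactive = the rest.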

CSCCC(NS(=O)(=O)c1ccc(Cl)cc1)C(=O)OCc1cccc(Cl)c1 (centres undefined)	Scp-1 inhibitor 51 | Scp1 confirm inactive | MG interference inactive
COc1ccccc1C(=O)Nc1ccc(S(=O)(=O)N2CCC(C)CC2)cc1	none
Cc1ccccc1C(=O)NNC1CC(=O)N(c2ccc3c(c2)OCCO3)C1=O (centres undefined)	none
CC1(C)COC(Cn2c3ccccc3c3ccccc32)O1 (centres undefined)	none
CC1CCN(C(=O)CCc2ccc(S(=O)(=O)NC(C)C)cc2)CC1	Scp-1 inhibitor 66.6 | Scp1 confirm inactive | MG interference inactive
CCOC(=O)c1sc(NC(=O)CSc2nnc(-c3ccco3)n2CC)c(C(=O)OCC)c1C	none
CCOc1ccc(/C=C2/SC(=S)N(CCC(=O)Nc3ccc(C(=O)O)cc3)C2=O)cc1	LMPTP inh 64, SUMO1-SIM PPI 61, STEP block 47, Scp-1 inhibitor 56, NadD inh 38 | Scp1 confirm 78 | MG interference inactive | Scp1 DSF inactive
O=C(CN1C(=O)C(=O)N(Cc2ccco2)C1=O)Nc1ccc(F)c(F)c1F	none
CCOC(=O)C(=O)NCc1ccc(/C=C2/N=C(C)C(C(=O)OCC)=C2O)o1	none
COc1ccccc1Oc1nc2c(c(=O)n(Cc3ccccc3F)c(=O)n2C)n1C	Scp-1 inhibitor 67.5 | Scp1 confirm inactive | MG interference inactive
Cc1cccc(Nc2ncc3c(n2)CC(c2ccco2)CC3=O)c1 (centres undefined)	LMPTP inh 59, Scp-1 inhibitor 86 | Scp1 confirm inactive | MG interference inactive
CN(CC(=O)Nc1ccc(F)cc1)C(=O)COC(=O)c1cc(Br)c(Br)s1	none
COc1cc(/C=C2/C(=O)NN(c3cccc(Cl)c3)C2=O)cc(OC)c1O	none
O=C(O)CCCCCn1c(SCc2cc(=O)n3ccccc3n2)nc2ccsc2c1=O	none
C[N+](C)(C)CCCN(Cc1ccc2c(c1)OCO2)C(=O)NC1CCCCC1	Scp-1 inhibitor 91 | Scp1 confirm 79 | MG interference inactive | Scp1 DSF inactive
Cc1noc(NS(=O)(=O)c2ccc(NC(=O)c3cc(S(=O)(=O)Nc4ccc(F)cc4)ccc3Cl)cc2)c1C	none
O=C1Nc2ccccc2/C1=N/N=C/c1ccc(-c2ccc([N+](=O)[O-])cc2)o1	Scp-1 inhibitor 75 | Scp1 confirm 36 | MG interference inactive | Scp1 DSF 5.6
Cc1ccc(S(=O)(=O)N(C)c2ccc(C(=O)NCc3cccnc3)cc2)cc1	Scp-1 inhibitor 79.1 | Scp1 confirm inactive | MG interference inactive
CC(=O)Cc1nsc(NC(=O)c2ccc(-c3ccc(Cl)cc3Cl)o2)n1	none
Cn1c(=O)n(C)c2cc3[nH]cnc3cc21	none
Cc1ccsc1/C=N/NC(=O)CNC(=O)c1ccc(S(=O)(=O)N2CCOCC2)cc1	none
COc1ccc2c(c1)C(C)=CC(C)(C)N2S(=O)(=O)c1ccc(NC(C)=O)cc1	none
CCc1nnc(NC(=O)CN2C(=O)c3ccccc3C2=O)s1	none
Cc1cc(C)nc(NC(=O)/C=C/c2ccccc2Cl)n1	none
N#Cc1c(-c2ccccc2)cc2nc3ccccc3n2c1N	none
CCOC(=O)N1CCC(N2Cc3cccc(C(=O)NCc4ccc5c(c4)OCO5)c3C2=O)CC1	Scp-1 inhibitor 92 | Scp1 confirm 65 | MG interference inactive | Scp1 DSF inactive
CC(=O)c1ccc(C(=O)Nc2nnc(-c3ccc(Cl)cc3)o2)cc1	Scp-1 inhibitor 53.6 | Scp1 confirm 43.1 | MG interference inactive | Scp1 DSF inactive
Cc1ccc(-c2cc(C(=O)N/N=C/c3ccc(Cl)cc3)n[nH]2)o1	Scp-1 inhibitor 65 | Scp1 confirm 88 | MG interference inactive | Scp1 DSF inactive
O=C(NCCc1c[nH]c2ccccc12)c1ccc2c(c1)OCO2	none
CC(=O)Nc1ccc(N=C(C2=C(O)c3ccccc3C2=O)c2ccccc2)cc1	none
COc1cccc(-n2c(SCC(=O)Nc3cc(C)on3)nc3c([nH]c4ccccc43)c2=O)c1	none
CCOC(=O)c1ccc(N2C(=O)c3n[nH]c(C)c3C2c2ccc(OC)c(OC)c2)cc1 (centres undefined)	Scp-1 inhibitor 57 | Scp1 confirm inactive | MG interference inactive
CCCCn1c(-c2ccco2)nc2oc3ccccc3c(=O)c2c1=O	Scp-1 inhibitor 62.0 | Scp1 confirm inactive | MG interference inactive
CCCOCC(O)CCc1n[nH]c(=S)n1-c1ccccc1 (centres undefined)	Scp-1 inhibitor 60.2 | Scp1 confirm inactive | MG interference inactive
CC[N+]1(CC(O)COC2CC(C)CC(C)(C)C2)CCOCC1 (centres undefined)	Scp-1 inhibitor 105 | Scp1 confirm 91 | MG interference inactive | Scp1 DSF inactive
CC1=NN(c2cccc([N+](=O)[O-])c2)C(=O)C1	none
Cc1ccccc1CN1CCC(CNC(=O)C2CCCN(c3ncnc4c3nc3n4CCCCC3)C2)CC1 (centres undefined)	none
Cn1/c(=N\NC(=O)c2ccccc2Cl)sc2ccccc21	none
CC/C(=C\C(=O)c1cccnc1)Nc1ccc(C)c(C)c1	Scp-1 inhibitor 53 | Scp1 confirm inactive | MG interference inactive
O=c1[nH][nH]c(=O)c2cc([N+](=O)[O-])ccc12	Scp-1 inhibitor 50! | Scp1 confirm inactive | MG interference inactive
COc1ccc(OCC(O)COc2ccc(OC)cc2)cc1	none
CCN(CC)NC(=S)Nc1ccccc1	none
